The source made the active and inactive calls. The rule behind the calls is not given here.
Columns and labels:
Vitamin D3 receptor [1] = target: T1, Vitamin D3 receptor (Homo sapiens, UniProt P11473); experiment: Activation of human VDR expressed in HEK293 cells cotransfected CMX-GAL4-NCoR2 and 4-tk-LUC assessed as inhibition of NCoR2 binding to VDR by mammalian two-hybrid assay; assay type: cell-based
T1 sequence (P11473 whole entry): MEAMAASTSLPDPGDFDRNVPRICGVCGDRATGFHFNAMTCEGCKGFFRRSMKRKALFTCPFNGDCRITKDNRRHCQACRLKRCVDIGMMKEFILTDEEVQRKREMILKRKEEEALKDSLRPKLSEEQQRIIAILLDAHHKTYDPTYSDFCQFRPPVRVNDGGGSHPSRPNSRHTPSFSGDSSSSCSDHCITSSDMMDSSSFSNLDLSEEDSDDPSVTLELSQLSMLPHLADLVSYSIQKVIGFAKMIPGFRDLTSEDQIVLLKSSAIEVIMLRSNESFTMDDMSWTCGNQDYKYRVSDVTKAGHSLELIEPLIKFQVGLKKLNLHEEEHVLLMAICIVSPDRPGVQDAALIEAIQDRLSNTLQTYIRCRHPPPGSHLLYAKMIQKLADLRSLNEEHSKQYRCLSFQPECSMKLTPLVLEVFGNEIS
How it was run: (§1)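 HEK293 cells in DMEM with 5% FBS, per well: 50 ng TK-MH100(UAS)×4-LUC reporter, 10 ng pCMX-β-galactosidase, 15 ng pCMX-VP16-VDR, and 15 ng of a GAL4 fusion. The fusion was RXRα for heterodimerisation, SRC-1 for coactivator binding, N-CoR, or SMRT (NCoR2). Cells were treated across a concentration range. Luciferase was normalised to β-galactosidase.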

THP-1 [2] = experiment: Induction of cathelicidine antimicrobial peptide mRNA expression in human THP1 cells at 100 nM after 24 hrs by real-time PCR relative to skin cells; assay type: functional
How it was run: (§2)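 THP-1 and U937 cells were grown in RPMI1640 with 10% FBS and penicillin/streptomycin at 37 °C under 5% CO₂, and plated at 1 × 10⁴ cells/well. After 24 h, cells got an ethanol control, 100 nM 1,25(OH)₂D₃ or 100 nM analogue for 24 h. RNA was extracted by a chloroform method and reverse-transcribed. CAMP was measured by SYBR Green real-time PCR, normalized to ACTIN mRNA and compared with 1,25(OH)₂D₃.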

Vitamin D3 receptor [3] = target: T1, Vitamin D3 receptor; experiment: Activation of human VDR expressed in HEK293 cells cotransfected CMX-GAL4-N-CoR and 4-tk-LUC assessed as inhibition of N-CoR binding to VDR by mammalian two-hybrid assay; assay type: cell-based; how it was run: as §1
HaCaT [4] = experiment: Induction of cyp24A1 mRNA expression in human HaCaT cells at 100 nM after 24 hrs by real-time PCR relative to 1-alpha,25-dihydroxyvitamin D3; assay type: functional
How it was run: (§3)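 Cells seeded at 1 × 10⁴ per well and treated 24 h later with ethanol vehicle or 100 nM ligand for 24 h. Total RNA taken by a chloroform method, reverse-transcribed, and target mRNA quantified by SYBR Green real-time PCR, normalized to ACTIN mRNA. Culture media: HEK293 in DMEM 5% FBS; SW480 and HaCaT in DMEM 10% FBS; MG63 in MEM 10% FBS; THP-1 and U937 in RPMI1640 10% FBS; all at 37 °C, 5% CO₂.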

Vitamin D3 receptor [5] = target: T1, Vitamin D3 receptor; experiment: Activation of human VDR expressed in HEK293 cells cotransfected CMX-GAL4-RXRalpha and 4-tk-LUC assessed as heterodimerization with RXRalpha by mammalian two-hybrid assay; assay type: cell-based; how it was run: as §1
SW480 [6] = experiment: Induction of TRPV6 mRNA expression in human SW480 cells at 100 nM after 24 hrs by real-time PCR relative to 1-alpha,25-dihydroxyvitamin D3; assay type: functional; how it was run: as §3
Vitamin D3 receptor [7] = target: T1, Vitamin D3 receptor; experiment: Activation of human VDR expressed in HEK293 cells cotransfected CMX-GAL4-SRC1 and 4-tk-LUC assessed as SRC1 interaction with AF2 surface of VDR by mammalian two-hybrid assay; assay type: cell-based; how it was run: as §1
U-937 [8] = experiment: Induction of cyp24A1 mRNA expression in human U937 cells at 100 nM after 24 hrs by real-time PCR relative to 1-alpha,25-dihydroxyvitamin D3; assay type: functional; how it was run: as §3
U-937 [9] = experiment: Induction of cathelicidine antimicrobial peptide mRNA in human U937 cells at 100 nM after 24 hrs by real-time PCR relative to skin cells; assay type: functional; how it was run: as §2
MG-63 = experiment: Induction of cyp24A1 mRNA expression in human MG63 cells at 100 nM after 24 hrs by real-time PCR relative to 1-alpha,25-dihydroxyvitamin D3; assay type: functional; how it was run: as §3
Vitamin D3 receptor [10] = target: T1, Vitamin D3 receptor; experiment: Displacement of [3H]-1,25(OH)2D3 from GST-fused human VDR-LBD expressed in Escherichia coli BL21
How it was run: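 hVDR-LBD (aa 140–427) as a GST fusion from E. coli BL21 sonicated lysate, 1 μg in pH 7.5 Tris/KCl/DTT/CHAPS buffer with BSA. Ligand in EtOH was preincubated 30 min at RT. [26,27-methyl-³H]-1,25(OH)₂D₃ was then added for 20 h at 4 °C. Free ligand was removed with dextran-coated charcoal and centrifugation, and bound radioactivity counted. IC50 from at least two triplicate runs.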

Vitamin D3 receptor [11] = target: T1, Vitamin D3 receptor; experiment: Transactivation of human VDR expressed in HEK293 cells cotransfected with mouse VDRE, Tk-Sppx3-LUC reporter plasmid measured after 24 hrs by luciferase reporter assay; assay type: cell-based
How it was run: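 HEK293 cells in DMEM with 5% FBS, calcium phosphate-transfected per well with 50 ng TK-Spp×3-LUC (mouse osteopontin VDRE), 10 ng pCMX-β-galactosidase, 15 ng pCMX-VDR and 15 ng pCMX-RXRα. Compounds were tested across a concentration range and cells harvested after 16–24 h. Luciferase was normalised to β-galactosidase. EC50 and efficacy relative to 1,25(OH)₂D₃.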

HaCaT [12] = experiment: Induction of cathelicidine antimicrobial peptide mRNA expression in human HaCaT cells at 100 nM after 24 hrs by real-time PCR relative to 1-alpha,25-dihydroxyvitamin D3; assay type: functional; how it was run: as §3
HEK293 [13] = experiment: Induction of cyp24A1 mRNA expression in HEK293 cells at 100 nM after 24 hrs by real-time PCR relative to 1-alpha,25-dihydroxyvitamin D3; assay type: functional, Homo sapiens; how it was run: as §3
THP-1 [14] = experiment: Induction of cathelicidine antimicrobial peptide mRNA expression in human THP1 cells at 100 nM after 24 hrs by real-time PCR relative to 1-alpha,25-dihydroxyvitamin D3; assay type: functional; how it was run: as §3
THP-1 [15] = experiment: Induction of cyp24A1 mRNA expression in human THP1 cells at 100 nM after 24 hrs by real-time PCR relative to 1-alpha,25-dihydroxyvitamin D3; assay type: functional; how it was run: as §3
SW480 [16] = experiment: Induction of cyp24A1 mRNA expression in human SW480 cells at 100 nM after 24 hrs by real-time PCR relative to 1-alpha,25-dihydroxyvitamin D3; assay type: functional; how it was run: as §3
U-937 [17] = experiment: Induction of cathelicidine antimicrobial peptide mRNA expression in human U937 cells at 100 nM after 24 hrs by real-time PCR relative to 1-alpha,25-dihydroxyvitamin D3; assay type: functional; how it was run: as §3
[18] = target: T2, Vitamin D3 receptor (Homo sapiens) (UniProt P11473); settings: HEK293, 10 to 1000 nM
T2 sequence (whole entry): T1 sequence (P11473 whole entry)

HEK293 [19] = experiment: Induction of cyp24A1 mRNA expression in HEK293 cells at 100 nM after 24 hrs by real-time PCR; assay type: functional, cell-based; settings: Homo sapiens; how it was run: as §3
[20] = target: T2, Vitamin D3 receptor (Homo sapiens); experiment: Inhibition of 1,25(OH)2D3-induced transactivation of human VDR expressed in HEK293 cells cotransfected with mouse VDRE, Tk-Sppx3-LUC reporter plasmid measured after 24 hrs by luciferase reporter assay; assay type: cell-based
How it was run: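 HEK293 cells in DMEM with 5% FBS were calcium-phosphate cotransfected with TK-Spp×3-LUC reporter, pCMX-β-galactosidase, pCMX-VDR and pCMX-RXRα. Cells were then exposed to a range of test concentrations together with 10 nM 1,25(OH)₂D₃. Harvest came 16–24 h later, with luciferase normalized to β-galactosidase.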

EC50 (Vitamin D3 receptor [1]) [nM]	EC50 (Vitamin D3 receptor [3]) [nM]	EC50 (Vitamin D3 receptor [5]) [nM]	EC50 (Vitamin D3 receptor [7]) [nM]	IC50 (Vitamin D3 receptor [10]) [nM]	EC50 (Vitamin D3 receptor [11]) [nM]	inhibition [18]	SMILES	fold change (FC) (THP-1 [2])	Activity (HaCaT [4]) [%]	Activity (SW480 [6]) [%]	Activity (U-937 [8]) [%]	fold change (FC) (U-937 [9])	Activity (MG-63) [%]	Activity (HaCaT [12]) [%]	Activity (HEK293 [13]) [%]	Activity (THP-1 [14]) [%]	Activity (THP-1 [15]) [%]	Activity (SW480 [16]) [%]	Activity (U-937 [17]) [%]	Activity (HEK293 [19])	further results
2.4	3.7	2.3	6.5	13	1.5	Active	C=C1[C@H](O)CC(=C/C=C2\CCC[C@]3(C)[C@@H]([C@H](C)CC#C[C@H](O)CC45CC6CC(CC(C6)C4)C5)CC[C@@H]23)C[C@H]1O	3.5	10	40	50	3.5	50	20	45	74	10	10	75		
2.8	1.8	0.8	13.5	12	1.1	Active	C=C1[C@H](O)CC(=C/C=C2\CCC[C@]3(C)[C@@H]([C@H](C)CC#C[C@@H](O)CC45CC6CC(CC(C6)C4)C5)CC[C@@H]23)C[C@H]1O	3.5	10	35	50	3.5	50	15	30	55	10	10	65		
4.1	4	4.4	15	12	6.6	Active	C=C1[C@H](O)CC(=C/C=C2\CCC[C@]3(C)[C@@H]([C@H](C)CC#C[C@H](O)C45CC6CC(CC(C6)C4)C5)CC[C@@H]23)C[C@H]1O		22	30	1		5	15	15	20	1	32	30		
0.5	0.4	0.6	1.5	0.5	0.07	inactive	C=C1[C@H](O)CC(=C/C=C2\CCC[C@]3(C)[C@@H]([C@H](C)CC#C[C@@H](O)C45CC6CC(CC(C6)C4)C5)CC[C@@H]23)C[C@H]1O		30	65	85		50	60		105	70	50	125	Active	

The next lines start with the molecule.

SMILES	EC50 (Vitamin D3 receptor [1]) [nM]	EC50 (Vitamin D3 receptor [3]) [nM]	EC50 (Vitamin D3 receptor [5]) [nM]	EC50 (Vitamin D3 receptor [7]) [nM]	IC50 (Vitamin D3 receptor [10]) [nM]	EC50 (Vitamin D3 receptor [11]) [nM]	inhibition [18]	fold change (FC) (THP-1 [2])	Activity (HaCaT [4]) [%]	Activity (SW480 [6]) [%]	Activity (U-937 [8]) [%]	fold change (FC) (U-937 [9])	Activity (MG-63) [%]	Activity (HaCaT [12]) [%]	Activity (HEK293 [13]) [%]	Activity (THP-1 [14]) [%]	Activity (THP-1 [15]) [%]	Activity (SW480 [16]) [%]	Activity (U-937 [17]) [%]	Activity (HEK293 [19])	further results
C=C1/C(=C\C=C2/CCC[C@]3(C)[C@@H]([C@H](C)CCCC(C)(C)O)CC[C@@H]23)C[C@@H](O)C[C@@H]1O																				Active	
C=C1[C@H](O)CC(=C/C=C2\CCC[C@]3(C)[C@@H]([C@H](C)/C=C/C[C@H](O)C45CC6CC(CC(C6)C4)C5)CC[C@@H]23)C[C@H]1O																					inhibition [20]: Dose-dependent effect
